# Results published in ChEMBL document CHEMBL1151956, “Sucutiniranes C-F, cassane-type diterpenes from Bowdichia nitida” (J Nat Prod, 2009).
# Calls of active or inactive are those of the source. The rule behind the calls is not given here.
# Columns and labels:
# HL-60 [1] = experiment: Cytotoxicity against human HL60 cells at 50 uM after 48 hrs by MTT assay; type: functional, cell-based
# MCF7 [2] = experiment: Cytotoxicity against human MCF7 cells at 50 uM after 48 hrs by MTT assay; type: functional, cell-based
# HCT-116 [3] = experiment: Cytotoxicity against human HCT116 cells at 50 uM after 48 hrs by MTT assay; type: functional, cell-based
# Plasmodium falciparum = experiment: Antiplasmodial activity against Plasmodium falciparum 3D7; type: functional, organism-based
# HL-60 [4] = experiment: Cytotoxicity against human HL60 cells after 48 hrs by MTT assay; type: functional, cell-based; conditions: HL-60, 48 h
# How it was run: (§1)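 Cells seeded in 96-well plates, HL-60 at 1 × 10^4 cells/well and HCT-116 and MCF-7 at 5 × 10^3 cells/well, then preincubated 24 h at 37 °C in humidified 5% CO2. Compounds were added at graded concentrations and incubated for 48 h at 37 °C. MTT (5 mg/mL) was added for 2 h, and formazan was dissolved in 10% SDS/0.01 N HCl. Absorbance was read at 550 and 700 nm. Triplicate wells were used, and IC50 was taken from percent living cells versus controls.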
# MCF7 [5] = experiment: Cytotoxicity against human MCF7 cells after 48 hrs by MTT assay; type: functional, cell-based; conditions: MCF7, 48 h; how it was run: as §1
# HCT-116 [6] = experiment: Cytotoxicity against human HCT116 cells after 48 hrs by MTT assay; type: functional, cell-based; conditions: HCT-116, 48 h; how it was run: as §1
SMILES,Activity (HL-60 [1]),Activity (MCF7 [2]),Activity (HCT-116 [3]),Activity (Plasmodium falciparum),IC50 (HL-60 [4]),IC50 (MCF7 [5]),IC50 (HCT-116 [6])
CC(=O)O[C@H]1Cc2c(cc3occc3c2C)[C@@]2(C)CCCC(C)(C)[C@H]12,inactive,inactive,inactive,inactive,,,
Cc1c2c(cc3occc13)[C@@]1(C)CCCC(C)(C)[C@@H]1C=C2,inactive,inactive,inactive,inactive,,,
CC(=O)O[C@H]1C[C@H]2[C@@H](C)C3=CC(=O)O[C@@H]3C[C@@H]2[C@@]2(C)CCCC(C)(C)[C@H]12 [12-DEOXY-SUCUTINIRANE A],,,,,32 µM,,
CC(=O)O[C@H]1C[C@H]2[C@@H](C)C3=CC(=O)O[C@]3(O)C[C@@H]2[C@@]2(C)CCCC(C)(C)[C@H]12 [SUCUTINIRANE A],,,,,14 µM,,
CC(=O)O[C@H]1[C@H](O)[C@H]2[C@@H](C)c3ccoc3C[C@@H]2[C@@]2(C)CCCC(C)(C)[C@H]12 [Sucutinirane E],,,,inactive,12 µM,35 µM,36 µM
CC(=O)O[C@H]1[C@H](O)[C@H]2C(C)(C)CCC[C@]2(C)[C@H]2Cc3occc3[C@H](C)[C@H]12 [Sucutinirane F],,,,inactive,7.5 µM,18 µM,30 µM
